# Screening results deposited in PubChem BioAssay by several laboratories.
# AI-2 QS mod = Vibrio harveyi AI-2 quorum sensing modulation | Vibrio harveyi JMH597 AI-2 luminescence/OD600 ratio, 9 h; active compounds read low; strain lacks LuxN and CqsS sensors; 0 = neutral-control median | AID 2094 | activity change, % at 7.5 µM | 0.4% of 300,000 active; in the data active = activity change below about -75%, passing the limit was not always enough; inconclusive = no clear call, values can overlap the other calls;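 also: luminescence divided by OD600 gain over 9 h not by final OD600 alone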
# GSK3 alpha inh = human GSK-3 alpha kinase inhibition | P49840 | ADP-Glo luminescence, 60 min | inhibition, % at 10 µM | 0.1% of 320,000 active | AID 2650;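 active = more than half of replicates show inhibition above 20%; inconclusive = some but at most half of replicates above 20% inhibition; inactive = no replicate shows inhibition above 20%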;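 also: GST-tagged GSK-3 alpha with peptide substrate and 25 µM ATP; 0% = DMSO neutral wells and 100% = GW8510 positive control wells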
# PolyA inh = blocks polyadenylation in yeast reporter cells. S. cerevisiae SKY197-pL101 polyadenylation reporter, beta-gal luminescence; efflux-impaired pdr1/pdr3 knockout yeast; score 100 = 6 SD above DMSO. activity score, % at 12 µM. 0.02% of 300,000 active. AID 1875;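 active = lowest replicate activity score at least 50, where 100 means six control SD above control mean; inconclusive = lowest score under 50 but half or more replicates reach 50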;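 also: yeast exposed to compound for 9 h at 30 °C; higher score means more reporter readthrough which indicates perturbed polyadenylation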
# STK33 inh = human STK33 kinase inhibition; 0.073% of 320,000 active; Q9BYT3; inhibition, % at 10 µM; AID 2661; purified STK33, MBP phosphorylation, ADP-Glo luminescence;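 active = inhibition at or above 25%, using the most active replicate where run in duplicate; inactive = inhibition below 25%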
# Target sequence (Q9BYT3 whole entry, looked up): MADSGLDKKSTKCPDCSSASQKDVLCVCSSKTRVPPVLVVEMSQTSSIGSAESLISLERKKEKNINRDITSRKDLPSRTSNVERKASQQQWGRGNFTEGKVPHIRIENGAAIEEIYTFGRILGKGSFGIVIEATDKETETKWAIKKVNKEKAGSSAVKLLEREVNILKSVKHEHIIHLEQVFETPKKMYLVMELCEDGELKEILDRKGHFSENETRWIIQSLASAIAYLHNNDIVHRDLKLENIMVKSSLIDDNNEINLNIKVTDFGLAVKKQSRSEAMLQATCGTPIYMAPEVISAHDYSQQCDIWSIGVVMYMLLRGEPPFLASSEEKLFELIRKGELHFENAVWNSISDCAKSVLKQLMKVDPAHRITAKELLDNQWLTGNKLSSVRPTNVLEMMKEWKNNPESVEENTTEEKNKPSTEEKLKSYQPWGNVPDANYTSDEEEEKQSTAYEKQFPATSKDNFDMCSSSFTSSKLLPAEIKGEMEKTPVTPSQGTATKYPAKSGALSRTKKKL
# GSK3beta inhib = human GSK3beta kinase inhibition | activity score (negative = inhibition), % at 10 µM | 0.038% of 300,000 active | P49841 | GST-GSK3beta kinase, ADP-Glo luminescence, 60 min; active compounds read low;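 active = more than half of replicate wells score below -50%, meaning over 50% inhibition versus plate controls; inconclusive = some replicates but at most half score below -50%; inactive = no replicate scores below -50%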;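 also: 0% = median DMSO wells and -100% = median GW8510 positive control wells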
#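 test system = GST-tagged human GSK3beta kinase, cell-free | reagent = 25 µM ATP with peptide substrate | dosing = one dose of 10 µM per compound | schedule = 60 min reaction, RT | detection = luminescent ADP-Glo measurement of ADP formed | control set = DMSO neutral wells and GW8510 at 20 µM as positive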
# Yeast superoxide = lowers age-related superoxide in aged yeast cells. S. cerevisiae aged cells, superoxide DHE fluorescence; active compounds read low. superoxide response (% of plate mean), % at 10 µM. 0.18% of 330,000 active;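 active = superoxide response under a set limit, about three screen SD below normal, cut at about 65% in these data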;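 also: yeast aged for seven days with compound at 30 °C before DHE staining; 100% = average MFI of all compound-treated wells on the plate with controls excluded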
# Numbers without * were called inactive; i = inactive; ? = inconclusive; . = not tested or not shown. Compounds with a hit are over-represented: about 0.72% of the library has one in this group of screens.
SMILES,AI-2 QS mod,GSK3 alpha inh,PolyA inh,STK33 inh,GSK3beta inhib,Yeast superoxide
CCCCc1ccc(NC(=O)CC(C)(C)C)cc1,-75.8*,-0.6,-11.6,1.1,2.2,105.2
Cc1ccc(-c2csc(NC(=O)c3ccc([N+](=O)[O-])o3)n2)cc1,-158.2*,-1.7,-4.0,1.6,-0.9,104.0
Cc1ccccc1/C=N/Nc1ncnc2nc[nH]c12,16.3,54.1*,11.7,8.3,-36.0,95.7
COc1ccc(C)cc1S(=O)(=O)NC(C)C(=O)Nc1ccc2c(c1)OCO2 (stereo not given),.,-0.4,2.5,-0.9,.,101.0
CCSc1nnc(NC(=O)c2cnccn2)s1,-2.5,-6.0,-2.6,-0.3,-0.7,118.1
O=C(CCc1ccccc1)c1c(O)cc(O)cc1O,-81.1*,13.1,1.6,4.7,-8.5,99.4
COc1ccc(Cc2nc3ccc(C(=O)N(C)C(C)c4ccon4)cc3o2)cc1 (stereo not given),15.3,-2.3,12.0,4.3,-4.5,95.0
COc1cccc(-c2nnc(NC(=O)c3ccc4ncsc4c3)o2)c1,-49.1,-3.0,-1.5,-0.7,-0.9,123.0
Cn1c(/C=C/c2ccc([N+](=O)[O-])o2)nc2ccccc2c1=O,-229.3*,-1.3,-97.3,11.1,-2.0,90.8
CCC(CO)NCc1ccccc1OC(C)C (stereo not given),7.8,-1.0,-9.1,-0.8,4.3,91.8
CCN(CC)Cc1cc2[nH]c3c4ccc(Cl)cc4ncc3c2cc1OC,-6.5,.,2.8,.,-52.0*,.
CC(C)CCNc1nc(N)c([N+](=O)[O-])c(NCCO)n1,2.3,79.5*,6.2,3.1,-67.4*,106.6
Cc1ccc(CN2CCN(CC(=O)N/N=C/c3ccc(C)o3)CC2)cc1,.,2.9,5.0,0.3,-2.8,105.0
O=C(COC(=O)c1ccc(F)cc1F)Nc1ccc(Cl)cn1,.,0.4,.,1.7,.,126.9
CC(C)CCOP(=O)(c1ccc(N(C)C)cc1)C(Nc1ccccc1)c1ccc(N(C)C)cc1 (stereo not given),19.0,1.4,-10.7,-0.2,-1.3,111.8
CC(C)CCNc1nc(N)c([N+](=O)[O-])c(NC2CCCCC2)n1,24.0,0.0,3.4,-1.4,0.3,98.9
CCOc1ccc(C(=O)NC(=S)Nc2cccnc2)cc1[N+](=O)[O-],11.2,-3.0,8.2,0.6,-2.5,91.0
NS(=O)(=O)c1ccc(NC(=O)CSc2nnc(-c3ccc(O)cc3)o2)cc1,42.1,53.3*,21.7,6.8,-2.1,97.4
Cc1ccc(C)n1CCN1CCN(C(=O)CC#N)CC1,-0.9,1.2,1.3,-2.2,1.8,101.9
CN(C)CCCNc1nc(N)c([N+](=O)[O-])c(NC2CCCCC2)n1,14.1,98.4*,-3.0,2.6,-81.3*,98.5
O=C(N/N=C/c1ccc([N+](=O)[O-])o1)c1ccc2c(c1)OCO2,-101.2*,11.0,11.4,2.3,1.2,117.6
O=C(O)c1ccc(S(=O)(=O)NCC2CCCO2)cc1 (stereo not given),15.1,0.2,-0.8,0.3,-0.5,96.3
COc1cccc(C(=O)Nc2nnc(-c3cccs3)o2)c1,-84.0*,-1.1,?,-2.0,-0.2,126.5
COC(=O)CSc1ccc2nnc(-c3ccc(F)cc3)n2n1,13.2,60.3*,-3.0,3.1,-77.6*,82.5
Nc1nc(NCCO)nc(NC2CCCCC2)c1[N+](=O)[O-],26.6,86.2*,-15.8,1.0,-10.6,94.8
SMILES,AI-2 QS mod,GSK3 alpha inh,PolyA inh,STK33 inh,GSK3beta inhib,Yeast superoxide
O=C(Nc1ccc(NC(=O)c2ccco2)cc1)c1ccco1,10.0,-2.0,7.7,0.2,0.6,108.9
CCN(CC)c1ccc(Nc2nc(N3CCOCC3)c3ccccc3n2)cc1,17.3,1.0,-15.5,27.9*,-0.3,91.1
COc1cc2c(cc1OC)CN(C(=O)c1cc(S(=O)(=O)N3CCOCC3)c(Cl)cc1Cl)CC2,34.1,-1.3,1.7,-0.8,0.8,114.1
Cc1cc(C)n(CCC(=O)N=Nc2c(O)[nH]c3ccccc23)n1,9.4,7.8,-2.9,-1.0,0.1,106.0
N=C1c2ccccc2CN1NC(=O)CC12CC3CC(CC(C3)C1)C2,20.2,2.0,0.4,7.7,1.5,56.4*
COc1cc(/C=N/NC(=O)c2nnn(-c3nonc3N)c2-c2cccs2)ccc1O,4.9,75.3*,7.4,4.0,1.1,103.5
Cc1ccc(C(=O)Nc2ccc3c(c2)C(=O)N(C)C3=O)c(C)c1,8.9,-2.4,14.8,-1.3,-4.2,98.1
CC1c2ccsc2CCN1S(=O)(=O)c1cccs1 (stereo not given),18.8,-1.8,-4.5,-2.1,1.3,96.5
CCc1ccc(N=C2NC(=O)/C(=C/c3cc(OC)c(O)c(OC)c3)S2)cc1,11.4,-1.8,91.2*,-1.6,-1.6,102.0
CN(CC(=O)Nc1cccc(C(F)(F)F)c1)C1=NS(=O)(=O)c2ccccc21,.,1.3,.,-0.8,.,76.7
CC1=C(C(=O)OC(C)C)C(c2cccs2)n2ncnc2N1 (stereo not given),0.3,22.6,8.1,0.9,2.5,92.5
COc1ccccc1OCC(=O)N/N=C/C=C/c1ccc([N+](=O)[O-])o1,-93.8*,.,-24.0,.,12.0,108.7
Nc1nc(NCCOCCO)nc(NC2CCCCC2)c1[N+](=O)[O-],10.0,52.3*,8.0,2.7,-7.2,101.0
C=C1/C=C(\C)[C@](C)(O)C[C@H](O)CC(=O)[C@H](O)[C@@H](O)[C@H](C)C[C@H](C)OC(=O)/C(C)=C/CC/C=C/[C@@H]2O[C@H]2C[C@H](C)C1,.,-0.4,.,-0.5,.,86.8
O=C1N/C(=N/S(=O)(=O)Cc2ccccc2)S/C1=C/c1ccc2c(c1)OCO2,36.6,71.1*,-5.6,14.6,-3.3,118.7
CCOc1cc(C2C3=C(CC(C)(C)CC3=O)Nc3n[nH]c(C)c32)ccc1O (stereo not given),i,93.8*,7.7,-0.7,-61.4*,92.4
COc1cccc(OCC(=O)O/N=C(\N)c2ccncc2)c1,-76.1*,0.1,-6.0,-0.4,-2.7,85.6
CN1CCc2c(sc(NC(=O)c3ccc([N+](=O)[O-])o3)c2C(N)=O)C1,-102.5*,-1.2,3.4,4.4,-4.1,106.8
COc1ccc(C(=O)CC(c2ccccc2)S(=O)(=O)c2ccc(C)cc2)cc1 (stereo not given),14.3,-1.9,15.4,-2.6,-0.5,101.2
CCC(C)Nc1nc(N)c([N+](=O)[O-])c(NCCO)n1 (stereo not given),15.2,72.6*,-10.3,0.6,-1.0,104.9
O=C(COC(=O)Cc1ccc(S(=O)(=O)N2CCOCC2)s1)NCc1ccccc1,-4.3,-1.0,903.3*,-1.1,1.5,89.5
Cc1cccc(OCC(=O)NCC(=O)N/N=C/c2c(C)[nH]c3ccccc23)c1,11.0,-1.3,17.9,1.5,0.0,97.2
COCc1cc(=O)[nH]c2c1c(-c1ccccc1)nn2C,9.8,13.8,3.9,0.5,-8.2,94.6
